In series [1] the target is T1, Solute carrier family 15 member 1 (Homo sapiens, UniProt P46059).
T1 sequence (P46059 whole entry): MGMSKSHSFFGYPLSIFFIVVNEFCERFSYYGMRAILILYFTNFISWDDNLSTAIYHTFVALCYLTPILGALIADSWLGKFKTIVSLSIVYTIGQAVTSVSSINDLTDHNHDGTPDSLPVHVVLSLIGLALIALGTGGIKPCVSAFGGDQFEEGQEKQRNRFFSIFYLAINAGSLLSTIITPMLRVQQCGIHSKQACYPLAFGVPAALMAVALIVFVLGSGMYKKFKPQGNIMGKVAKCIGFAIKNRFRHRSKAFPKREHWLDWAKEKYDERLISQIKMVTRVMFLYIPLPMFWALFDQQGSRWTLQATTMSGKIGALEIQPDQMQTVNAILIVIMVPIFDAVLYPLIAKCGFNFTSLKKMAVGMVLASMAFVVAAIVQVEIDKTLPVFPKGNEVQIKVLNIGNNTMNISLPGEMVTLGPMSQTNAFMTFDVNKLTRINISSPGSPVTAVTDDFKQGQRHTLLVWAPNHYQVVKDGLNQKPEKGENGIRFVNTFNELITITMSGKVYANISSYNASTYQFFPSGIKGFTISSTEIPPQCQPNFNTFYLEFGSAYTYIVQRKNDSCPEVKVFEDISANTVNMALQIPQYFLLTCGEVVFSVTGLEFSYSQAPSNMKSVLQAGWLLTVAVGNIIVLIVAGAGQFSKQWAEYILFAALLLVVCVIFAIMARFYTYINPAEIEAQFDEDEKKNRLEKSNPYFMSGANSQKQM
In words: Substrate activity at PEPT1 in human Caco2 cells assessed as inhibition of Gly-Sar uptake by LC-MS/MS analysis. In kind it is cell-based. In outline:
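Caco-2 cells with 0.5 mM Gly-Sar probe substrate and competitor at 0.5–50 mM. IC50 by nonlinear fitting; n=3.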

The nature of series [2]: AUC (0 to t) in Sprague-Dawley rat at 12 mg/kg, po by UPLC-MS/MS analysis. The settings on record: in vivo. In kind it is ADME, organism-based. Put shortly:
(§1)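 Male SD rats, 200-250 g, fasted 12 h with water, n=6. Oral dose of 12 mg/kg as JBP485 equivalent; dose-effect arms at 12 and 100 mg/kg. JBP485 given iv at 6 mg/kg as the reference. Jugular blood taken at 0.083-10 h. Plasma JBP485 by UPLC-MS/MS. Absolute F = (AUCpo×Div)/(AUCiv×Dpo)×100%, using AUC0-t.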

The subject of series [3] is Rattus norvegicus. Briefly: Anti-hepatitis activity in ANIT-induced ip dosed Sprague-Dawley rat model of cholestasis assessed as reduction in serum total bilirubin level administered 30 mins prior to ANIT challenge and subsequent dosing at 8, 22, 32, and 46 hrs post ANIT challenge and measured 48 hrs post ANIT challenge. The series is classed as functional, organism-based. Put shortly:
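Male SD rats, 6 weeks old, fasted 12 h, 6 per group. Cholestasis induced by ANIT 50 mg/kg ip in olive oil. Test agents were given in water; UDCA 100 mg/kg was given orally in CMC-Na. Dosing at 30 min before and 8, 22, 32 and 46 h after ANIT. Serum taken from the abdominal aorta under chloral hydrate anesthesia at 48 h; total bilirubin measured with an assay kit.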

The subject of series [4] is Rattus norvegicus. In words: Anti-hepatitis activity in ANIT-induced Sprague-Dawley rat model of liver injury assessed as reduction in liver necrosis at 6.25 to 25 mg/kg, po administered 30 mins prior to ANIT challenge and subsequent dosing at 8, 22, 32, and 46 hrs post ANIT challenge and measured 48 hrs post ANIT challenge by H and E staining-based assay. In kind it is functional, organism-based. Put shortly:
(§2)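 ANIT 50 mg/kg ip liver-injury model in male SD rats, 6 per group. Oral or ip treatment at 30 min before and 8, 22, 32 and 46 h after ANIT. Liver excised at 48 h, fixed in 4% formalin, stained with H&E, and examined microscopically for hepatocellular edema and necrosis.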

Series [5] in a line: Cmax in Sprague-Dawley rat assessed as JBP485 level at 12 mg/kg, po by LC-MS/MS analysis. The settings on record: in vivo. In kind it is ADME, organism-based. Also on record: dose 12 mg/kg, route oral. Put shortly: as §1
Series [6] is described as follows: Terminal half-life in Sprague-Dawley rat at 6 mg/kg, iv by UPLC-MS/MS analysis. In kind it is ADME, organism-based. The settings on record: in vivo, read-out: beta t1/2 (converted). In outline: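 Fasted male SD rats given JBP485 6 mg/kg intravenously. Jugular blood sampled 0.083–10 h, plasma by UPLC-MS/MS; n=6.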
For series [7], the system named is Rattus norvegicus. Briefly: Anti-hepatitis activity in ANIT-induced Sprague-Dawley rat model of liver injury assessed as reduction in liver necrosis at 6.25 to 12.5 mg/kg, ip administered 30 mins prior to ANIT challenge and subsequent dosing at 8, 22, 32, and 46 hrs post ANIT challenge and measured 48 hrs post ANIT challenge by H and E staining-based assay. In kind it is functional, organism-based. In outline: as §2

Series [8] relates to Rattus norvegicus. Briefly: Anti-hepatitis activity in ANIT-induced Sprague-Dawley rat model of liver injury assessed as reduction in hepatocellular edema at 6.25 to 25 mg/kg, po administered 30 mins prior to ANIT challenge and subsequent dosing at 8, 22, 32, and 46 hrs post ANIT challenge and measured 48 hrs post ANIT challenge by H and E staining-based assay. In kind it is functional, organism-based. In outline:
as §2

The nature of series [9]: Tmax in Sprague-Dawley rat assessed as JBP485 level at 100 mg/kg, po by LC-MS/MS analysis. The settings on record: in vivo. In kind it is ADME, organism-based. Put shortly:
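Male SD rats (200–250 g) fasted 12 h, given JBP485 or prodrug (calculated as JBP485) orally at 12 or 100 mg/kg. Jugular blood sampled 0.083–10 h, plasma JBP485 by UPLC-MS/MS; n=6.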

Series [10] in a line: Terminal half-life in Sprague-Dawley rat assessed as JBP485 level at 12 mg/kg equiv of JBP485 administered orally by UPLC-MS/MS analysis. The series is classed as ADME, organism-based. The settings on record: in vivo, po. In outline: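 Fasted male SD rats (200–250 g), oral 12 mg/kg (prodrugs calculated as JBP485). Jugular blood 0.083–10 h, centrifuged, plasma JBP485 by UPLC-MS/MS; n=6.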

Series [11] is described as follows: AUC (0 to t) in Beagle dog assessed as JBP485 level at 12 mg/kg equiv of JBP485 administered orally by UPLC-MS/MS analysis. In kind it is ADME, organism-based, Canis lupus familiaris. The settings on record: in vivo, po. Put shortly: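 Male beagle dogs, 2 years old, 8-10 kg, n=6. Single oral dose of 12 mg/kg (prodrug dosed as JBP485 equivalent) given in aqueous solution. Jugular venipuncture blood taken at 0.167-8 h into sodium heparin tubes. Plasma JBP485 measured by UPLC-MS/MS; AUC0-t and Cmax from the concentration-time profiles.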

The nature of series [12]: AUC (0 to t) in Sprague-Dawley rat assessed as JBP485 level at 12 mg/kg equiv of JBP485 administered orally by UPLC-MS/MS analysis. The series is classed as ADME, organism-based. The settings on record: in vivo, po. Put shortly:
as §1

The nature of series [13]: Ratio of half-life in pH 7.2 phosphate buffer to half-life in Sprague-Dawley rat liver homogenates. In kind it is ADME, tissue-based. The settings on record: tissue homogenate.
The test system of series [14] is Rattus norvegicus. In words: Anti-hepatitis activity in ANIT-induced Sprague-Dawley rat model of liver injury assessed as reduction in hepatocellular edema at 3.125 to 25 mg/kg, po administered 30 mins prior to ANIT challenge and subsequent dosing at 8, 22, 32, and 46 hrs post ANIT challenge and measured 48 hrs post ANIT challenge by H and E staining-based assay. In kind it is functional, organism-based. In outline:
as §2

Active and inactive are the calls of the source. The rule behind the calls is not given here.

As to `O=C1N[C@@H](CO)C(=O)N2C[C@H](O)C[C@@H]12`, the Ki in series [1] worked out at 36 mM. The same compound gave an AUCt in series [2] of 81.4 nM/ml.hr. The Activity result in the series on Rattus norvegicus [3] was “Dose-dependent effect”. The outcome in the series on Rattus norvegicus [4], in the series on Rattus norvegicus [7] and in the series with Rattus norvegicus [8] was Active. Moreover, in [5], the Cmax was found to be 27.84 nM/ml. Besides, the half-life in series [6] is 67.8 min. For the same compound, in [9], the Tmax was determined as 1.5 h.

Regarding `CC(C)[C@H](N)C(=O)OC[C@@H]1NC(=O)[C@@H]2C[C@@H](O)CN2C1=O`, in [10], the “beta t1/2” value came out at 2.11 h. Moreover, the AUCt stood at 233.25 nM/ml.hr in [11] and 194.47 nM/ml.hr in series [12]. Also, the Ratio in series [13] is 3 to 35. Besides, in the series on Rattus norvegicus [14], the result was Active.

(Values after ChEMBL document CHEMBL4373712, “Bioactivatable Pseudotripeptidization of Cyclic Dipeptides To Increase the Affinity toward Oligopeptide Transporter 1 for Enhanced Oral Absorption: An Application to Cyclo(l-Hyp-l-Ser) (JBP485)” (J Med Chem, 2019).)
